According to ChEMBL document CHEMBL1156266, “Antisense oligonucleotides containing conformationally constrained 2',4'-(N-methoxy)aminomethylene and 2',4'-aminooxymethylene and 2'-O,4'-C-aminomethylene bridged nucleoside analogues show improved potency in animal models” (J Med Chem, 2010):
Active and inactive are the calls of the source. The rule behind the calls is not given here.

Columns and labels:
Mus musculus [1] = experiment: Reduction in PTEN mRNA expression in ip dosed BALB/c mouse liver administered twice a week for 3 weeks measured after 72 hrs of last dose by RT-PCR analysis; format: functional
Method in brief: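 Male Balb/c mice, 6-week-old, ASO in PBS ip twice weekly for 3 weeks, four dose levels. Killed 72 h after last dose. Liver homogenized in guanidine isothiocyanate buffer, RNA column-purified. PTEN RNA by fluorescence qRT-PCR, normalized to cyclophilin A. Errors are SD.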

[2] = Reduction in PTEN mRNA expression in mouse bEND.3 cells after 24 hrs by qRT-PCR analysis; format: functional, cell-based; conditions: for IC50: BEND3, 24 h
Method in brief: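 bEnd.3 cells in DMEM/10% FBS, seeded at 1 × 10^4 cells/well the day before. Transfected 4 h at 37 °C with Lipofectin 3 μg/mL in OptiMEM, eight 1:2 dilutions (40 nM to 312.5 pM), then refed with complete medium for 24 h. PTEN RNA by qRT-PCR, normalized to cyclophilin A, as % untreated control. Triplicate plates. IC50 from sigmoidal fit, top 100%, bottom 0%.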

Mus musculus [3] = experiment: Toxicity in BALB/c mouse assessed as increase in liver weight at 0.5 to 14.6 mg/kg, ip administered twice a week for 3 weeks measured after 72 hrs of last dose; format: organism-based; design: dose 0.5-14.6 mg/kg, route intraperitoneal; conditions: in vivo
Method in brief: (§1)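 Male Balb/c mice, ip ASO in PBS twice weekly for 3 weeks at four dose levels. Body weight recorded before each dose. Killed 3 days after last dose. Organ weights normalized to body weight, expressed relative to the saline-treated group.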

Mus musculus [4] = experiment: Hepatotoxicity in BALB/c mouse assessed as increase in liver ALT level at 0.5 to 14.6 mg/kg, ip administered twice a week for 3 weeks measured after 72 hrs of last dose; format: toxicity, organism-based; design: dose 0.5-14.6 mg/kg, route intraperitoneal; conditions: in vivo
Method in brief: (§2)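 Male 6-week-old Balb/c mice dosed ip in PBS twice weekly for 3 weeks: 0.7–23 mg/kg (four levels) or 0.5–14.6/14.8 mg/kg. Killed 72 h after final dose. Plasma from cardiac-puncture blood, ALT on clinical bioanalyzer. Errors are SD.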

Mus musculus [5] = experiment: Toxicity in BALB/c mouse assessed as effect on body weight at 0.5 to 14.6 mg/kg, ip administered twice a week for 3 weeks measured after 72 hrs of last dose; format: organism-based; design: dose 0.5-14.6 mg/kg, route intraperitoneal; conditions: in vivo; method in brief: as §1
Liver = experiment: Drug level in BALB/c mouse liver assessed per gram of tissue at 37 mg/kg, ip administered once a week for 3 weeks measured after 72 hrs of last dose; format: ADME, organism-based; design: dose 37 mg/kg, route intraperitoneal; conditions: in vivo
Mus musculus [6] = experiment: Hepatotoxicity in BALB/c mouse assessed as liver ALT level at 0.5 to 14.8 mg/kg, ip administered twice a week for 3 weeks measured after 72 hrs of last dose; format: toxicity, organism-based; design: dose 0.5-14.8 mg/kg, route intraperitoneal; conditions: in vivo; method in brief: as §2
Nucleic Acid = experiment: Binding affinity to mouse PTEN mRNA assessed as melting temperature at 4 uM by thermal denaturation assay; format: nucleic-acid assay
Method in brief: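 Duplex with complementary length-matched RNA; UV absorbance versus temperature curves in 100 mM Na+, 10 mM phosphate, 0.1 mM EDTA, 4 μM each strand. Tm is the average of two experiments.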

Mus musculus [7] = experiment: Toxicity in BALB/c mouse assessed as effect on body weight at 0.5 to 14.8 mg/kg, ip administered twice a week for 3 weeks measured after 72 hrs of last dose; format: organism-based; design: dose 0.5-14.8 mg/kg, route intraperitoneal; conditions: in vivo; method in brief: as §1
Mus musculus [8] = experiment: Toxicity in BALB/c mouse assessed as effect on kidney weight at 0.5 to 14.8 mg/kg, ip administered twice a week for 3 weeks measured after 72 hrs of last dose; format: organism-based; design: dose 0.5-14.8 mg/kg, route intraperitoneal; conditions: in vivo; method in brief: as §1
Mus musculus [9] = experiment: Toxicity in BALB/c mouse assessed as effect on liver weight at 0.5 to 14.8 mg/kg, ip administered twice a week for 3 weeks measured after 72 hrs of last dose; format: organism-based; design: dose 0.5-14.8 mg/kg, route intraperitoneal; conditions: in vivo; method in brief: as §1
Mus musculus [10] = experiment: Reduction in PTEN mRNA expression in BALB/c mouse liver at 37 mg/kg, ip administered once a week for 3 weeks measured after 72 hrs of last dose by RT-PCR analysis; format: functional, organism-based; design: dose 37 mg/kg
Mus musculus [11] = experiment: Toxicity in BALB/c mouse assessed as increase in spleen weight at 0.5 to 14.8 mg/kg, ip administered twice a week for 3 weeks measured after 72 hrs of last dose; format: organism-based; design: dose 0.5-14.8 mg/kg, route intraperitoneal; conditions: in vivo; method in brief: as §1
Mus musculus [12] = experiment: Toxicity in BALB/c mouse assessed as effect on liver weight at 0.7 to 23 mg/kg, ip administered twice a week for 3 weeks measured after 72 hrs of last dose; format: organism-based; design: dose 0.7-23 mg/kg, route intraperitoneal; conditions: in vivo; method in brief: as §1
Mus musculus [13] = experiment: Toxicity in BALB/c mouse assessed as effect on body weight at 0.7 to 23 mg/kg, ip administered twice a week for 3 weeks measured after 72 hrs of last dose; format: organism-based; design: dose 0.7-23 mg/kg, route intraperitoneal; conditions: in vivo; method in brief: as §1
Mus musculus [14] = experiment: Hepatotoxicity in BALB/c mouse assessed as liver ALT level at 0.7 to 23 mg/kg, ip administered twice a week for 3 weeks measured after 72 hrs of last dose; format: toxicity, organism-based; design: dose 0.7-23 mg/kg, route intraperitoneal; conditions: in vivo; method in brief: as §2
Mus musculus [15] = experiment: Toxicity in BALB/c mouse assessed as effect on kidney weight at 0.7 to 23 mg/kg, ip administered twice a week for 3 weeks measured after 72 hrs of last dose; format: organism-based; design: dose 0.7-23 mg/kg, route intraperitoneal; conditions: in vivo; method in brief: as §1

| IC50 [2] | Drug uptake (Liver) | Tm (Nucleic Acid) | SMILES | ED50 (Mus musculus [1]) | Activity (Mus musculus [3]) | Activity (Mus musculus [4]) | Activity (Mus musculus [5]) | Activity (Mus musculus [6]) | Activity (Mus musculus [1]) | Activity [2] | Activity (Mus musculus [7]) | Activity (Mus musculus [8]) | Activity (Mus musculus [9]) | Activity (Mus musculus [10]) | Activity (Mus musculus [11]) | Activity (Mus musculus [12]) | Activity (Mus musculus [13]) | Activity (Mus musculus [14]) | Activity (Mus musculus [15]) |
| --- | --- | --- | --- | --- | --- | --- | --- | --- | --- | --- | --- | --- | --- | --- | --- | --- | --- | --- | --- |
| 1.3 nM | 30 µg/g | – | Cc1cn([C@@H]2O[C@]3(CO)CO[C@@H]2[C@@H]3OP(O)(=S)OC[C@]23CC([C@H](n4cc(C)c(=O)[nH]c4=O)O2)[C@@H]3OP(O)(=S)OC[C@H]2O[C@@H](n3cc(C)c(=O)[nH]c3=O)C[C@@H]2OP(O)(=S)OC[C@H]2O[C@@H](n3cnc4c(N)ncnc43)[C@H](O)[C@@H]2OP(O)(=S)OC[C@H]2O[C@@H](n3cnc4c(=O)[nH]c(N)nc43)[C@H](O)[C@@H]2OP(O)(=S)OC[C@H]2O[C@@H](n3ccc(N)nc3=O)[C@H](O)[C@@H]2OP(O)(=S)OC[C@H]2O[C@@H](n3cnc4c(N)ncnc43)[C@H](O)[C@@H]2OP(O)(=S)OC[C@H]2O[C@@H](n3ccc(N)nc3=O)[C@H](O)[C@@H]2OP(O)(=S)OC[C@H]2O[C@@H](n3cc(C)c(=O)[nH]c3=O)C[C@@H]2OP(O)(=S)OC[C@H]2O[C@@H](n3cnc4c(=O)[nH]c(N)nc43)[C@H](O)[C@@H]2OP(O)(=S)OC[C@H]2O[C@@H](n3cnc4c(=O)[nH]c(N)nc43)[C@H](O)[C@@H]2OP(O)(=S)OC[C@H]2O[C@@H](n3ccc(N)nc3=O)[C@H](O)[C@@H]2OP(O)(=S)OC[C@]23CO[C@@H]([C@H](n4cc(C)c(N)nc4=O)O2)[C@@H]3OP(O)(=S)OC[C@]23CC([C@H](n4cc(C)c(=O)[nH]c4=O)O2)[C@@H]3O)c(=O)nc1N (stereo not given in full) | 3 mg/kg | Toxic | Toxic | Toxic | – | – | – | – | – | – | – | – | – | – | – | – |
| 2.5 nM | – | 58.6 °C | Cc1cn([C@@H]2O[C@]3(CO)CN(C)O[C@@H]2[C@@H]3OP(O)(=S)OC[C@]23CN(C)O[C@@H]([C@H](n4cc(C)c(=O)[nH]c4=O)O2)[C@@H]3OP(O)(=S)OC[C@H]2O[C@@H](n3cc(C)c(=O)[nH]c3=O)C[C@@H]2OP(O)(=S)OC[C@H]2O[C@@H](n3cnc4c(N)ncnc43)[C@H](O)[C@@H]2OP(O)(=S)OC[C@H]2O[C@@H](n3cnc4c(=O)[nH]c(N)nc43)[C@H](O)[C@@H]2OP(O)(=S)OC[C@H]2O[C@@H](n3ccc(N)nc3=O)[C@H](O)[C@@H]2OP(O)(=S)OC[C@H]2O[C@@H](n3cnc4c(N)ncnc43)[C@H](O)[C@@H]2OP(O)(=S)OC[C@H]2O[C@@H](n3ccc(N)nc3=O)[C@H](O)[C@@H]2OP(O)(=S)OC[C@H]2O[C@@H](n3cc(C)c(=O)[nH]c3=O)C[C@@H]2OP(O)(=S)OC[C@H]2O[C@@H](n3cnc4c(=O)[nH]c(N)nc43)[C@H](O)[C@@H]2OP(O)(=S)OC[C@H]2O[C@@H](n3cnc4c(=O)[nH]c(N)nc43)[C@H](O)[C@@H]2OP(O)(=S)OC[C@H]2O[C@@H](n3ccc(N)nc3=O)[C@H](O)[C@@H]2OP(O)(=S)OC[C@]23CN(C)O[C@@H]([C@H](n4cc(C)c(N)nc4=O)O2)[C@@H]3OP(O)(=S)OC[C@]23CN(C)O[C@@H]([C@H](n4cc(C)c(=O)[nH]c4=O)O2)[C@@H]3O)c(=O)nc1N (stereo not given in full) | 6 mg/kg | – | – | – | Non-toxic | Dose-dependent effect | Dose-dependent effect | Non-toxic | Non-toxic | Non-toxic | Active | Toxic | – | – | – | – |
| 1 nM | – | 67.9 °C | COCCO[C@@H]1[C@H](OP(O)(=S)OC[C@H]2O[C@@H](n3cc(C)c(=O)[nH]c3=O)C[C@@H]2OP(O)(=S)OC[C@H]2O[C@@H](n3cnc4c(=O)[nH]c(N)nc43)[C@H](OCCOC)[C@@H]2OP(O)(=S)OC[C@H]2O[C@@H](n3cc(C)c(N)nc3=O)[C@H](OCCOC)[C@@H]2OP(O)(=S)OC[C@H]2O[C@@H](n3cc(C)c(=O)[nH]c3=O)C[C@@H]2OP(O)(=S)OC[C@H]2O[C@@H](n3cnc4c(N)ncnc43)[C@H](O)[C@@H]2OP(O)(=S)OC[C@H]2O[C@@H](n3cnc4c(=O)[nH]c(N)nc43)[C@H](O)[C@@H]2OP(O)(=S)OC[C@H]2O[C@@H](n3cc(C)c(N)nc3=O)C[C@@H]2OP(O)(=S)OC[C@H]2O[C@@H](n3cc(C)c(N)nc3=O)C[C@@H]2OP(O)(=S)OC[C@H]2O[C@@H](n3cc(C)c(=O)[nH]c3=O)C[C@@H]2OP(O)(=S)OC[C@H]2O[C@@H](n3cc(C)c(N)nc3=O)C[C@@H]2OP(O)(=S)OC[C@H]2O[C@@H](n3cc(C)c(=O)[nH]c3=O)C[C@@H]2OP(O)(=S)OC[C@H]2O[C@@H](n3cnc4c(=O)[nH]c(N)nc43)[C@H](O)[C@@H]2OP(O)(=S)OC[C@H]2O[C@@H](n3cnc4c(=O)[nH]c(N)nc43)[C@H](O)[C@@H]2OP(O)(=S)OC[C@H]2O[C@@H](n3cnc4c(N)ncnc43)[C@H](O)[C@@H]2OP(O)(=S)OC[C@H]2O[C@@H](n3cc(C)c(=O)[nH]c3=O)C[C@@H]2OP(O)(=S)OC[C@H]2O[C@@H](n3cc(C)c(=O)[nH]c3=O)C[C@@H]2OP(O)(=S)OC[C@H]2O[C@@H](n3cc(C)c(=O)[nH]c3=O)C[C@@H]2OP(O)(=S)OC[C@H]2O[C@@H](n3cnc4c(=O)[nH]c(N)nc43)[C@H](OCCOC)[C@@H]2OP(O)(=S)OC[C@H]2O[C@@H](n3cnc4c(N)ncnc43)[C@H](OCCOC)[C@@H]2O)[C@@H](CO)O[C@H]1n1cc(C)c(N)nc1=O (stereo not given in full) | 10 mg/kg | – | – | – | – | – | Dose-dependent effect | – | – | – | – | – | Non-toxic | Non-toxic | Non-toxic | Non-toxic |
